By IC50 is commonly meant the concentration at which inhibition is half-maximal.

The values that follow come from ChEMBL document CHEMBL4765412, “(±)-trans-2-phenyl-2,3-dihydrobenzofurans as leishmanicidal agents: Synthesis, in vitro evaluation and SAR analysis” (Eur J Med Chem, 2020).

One series deals with Leishmania donovani. In words: Antileishmanial activity against Leishmania donovani MHOM/ET/67/L82 amastigotes assessed as growth inhibition incubated for 70 hrs by resazurin based inverted microscopic analysis. The format is functional, organism-based. As to conditions: Leishmania donovani, MHOM/ET/67/L82, 70 h. The method in brief:
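Axenic L. donovani amastigotes (MHOM/ET/67/L82); racemates tested unless stated; miltefosine as positive control. Some values come from a separate run and were rescaled by that run's relative miltefosine IC50.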
A general note: The colour change of resazurin is a common sign of viable cells or microbes.

Another series relates to L6. In words: Cytotoxicity against rat L6 cells assessed as reduction in cell viability incubated for 70 hrs by resazurin staining based inverted microscopic analysis. As to conditions: L6, 70 h. The method, boiled down:
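Rat L-6 skeletal myoblast line; racemates tested unless stated.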

The nature of series [1]: Selectivity index, ratio of IC50 for cytotoxicity against rat L6 cells to IC50 for antileishmanial activity against Leishmania donovani MHOM/ET/67/L82 amastigotes. In kind it is toxicity, cell-based. As to conditions: read-out: Ratio IC50.
Series [2] in a line: Metabolic stability in mouse liver microsomes assessed as metabolite formation by ester hydrolysis at 100 umol/L incubated for 90 mins in absence of UDPGA by LC-MS analysis. The conditions noted are these: 1.5 h, 100 µM.
Series [3] is described as follows: Metabolic stability in mouse liver microsomes assessed as metabolite formation by glucuronidation at 100 umol/L incubated for 90 mins in presence of UDPGA by LC-MS analysis. The conditions noted are these: 1.5 h, 100 µM.

Turning to `OC[C@H]1c2cc(-c3ccc(O)cc3)ccc2O[C@@H]1c1ccc(O)cc1` (racemic), the IC50 was determined as 16.5 µM in the series with Leishmania donovani and 44.5 µM with L6. Besides, the selectivity ratio in series [1] amounted to 2.7.

`CC(C)OC(=O)/C=C/c1cc(O)c2c(c1)[C@H](C(=O)OC(C)C)[C@@H](c1ccc(O)c(O)c1)O2` (racemic): the IC50 in the series with Leishmania donovani worked out at 0.54 µM; with L6, 10.2 µM. The selectivity ratio in series [1] turned out to be 18.9. Also, the Drug metabolism entry in series [2] and in series [3] was “Metabolite_Detected” in each case.

`OC[C@H]1c2cc(-c3cccnc3F)ccc2O[C@@H]1c1ccc(O)cc1` (racemic): the concentration for half-maximal inhibition (IC50) with Leishmania donovani amounted to 18.8 µM; in the series on L6, 52.4 µM. Also, the selectivity ratio in series [1] was 2.8.

As for `Cc1ccc(-c2ccc3c(c2)[C@H](CO)[C@@H](c2ccc(O)cc2)O3)s1` (racemic), the results for the IC50 in the series with Leishmania donovani and in the series on L6 were 16.1 µM and 15.8 µM, respectively. The selectivity ratio in series [1] stood at 1.

Consider `COc1ccc([C@H]2Oc3ccc(/C=C/C(=O)OC(C)(C)C)cc3[C@@H]2CF)cc1OC` (racemic), for which the half-maximal inhibitory concentration (IC50) in the series on Leishmania donovani worked out at 13 µM; in the series with L6, 34 µM. The selectivity ratio in series [1] amounted to 2.6.

Turning to `O=S(=O)(OC[C@H]1c2ccccc2O[C@@H]1c1ccc(OS(=O)(=O)c2ccccn2)cc1)c1ccccn1` (racemic), the results for the IC50 with Leishmania donovani and with L6 were 6.31 µM and 189 µM, respectively. In series [1], the selectivity ratio came out at 29.9.

As to `O=Cc1ccc(-c2ccc3c(c2)[C@H](CO)[C@@H](c2ccc(O)cc2)O3)cc1` (racemic), the IC50 in the series with Leishmania donovani stood at 37.7 µM; with L6, 55.9 µM. For the same molecule, in series [1], the selectivity ratio amounted to 1.5.

`CC(C)(C)OC(=O)/C=C/c1ccc2c(c1)[C@H](C(=O)OC(C)(C)C)[C@@H](c1ccc(OC(C)(C)C)cc1)O2` (racemic): the results for the IC50 with Leishmania donovani and in the series with L6 were 13.1 µM and 202 µM, respectively. Also, the selectivity ratio in series [1] came out at 15.5.

`C/C=C/c1cc(OC)c2c(c1)[C@H](C)[C@@H](c1ccc(O)c(OC)c1)O2` (racemic) [LICARIN A]: the IC50 came out at 6.45 µM in the series on Leishmania donovani and 6.21 µM in the series on L6. Moreover, in series [1], the selectivity ratio was determined as 1.
